Reference: ChEMBL document CHEMBL4257474, “Antiproliferative activity of novel isatinyl/indanyl nitrones (INs) as potential spin trapping agents of free radical intermediates” (Medchemcomm, 2018)
The source made the active and inactive calls. The rule behind the calls is not given here.

What was measured:
MG-63 [1] = experiment: Antiproliferative activity against human MG63 cells after 3 days by MTT assay; assay type: functional, cell-based; details: MG-63, 72 h
How it was run: (§1)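 Osteosarcoma cells were seeded at 4000 per well 6 h before treatment in medium with 10% FBS, penicillin/streptomycin and 2 mM glutamine, at 37 °C and 5% CO2. Compounds came from 40 mM DMSO stocks and were tested at 3–200 µM for 3 days. MTT was added for 2 h and formazan dissolved in 50% DMF/20% SDS pH 4.7 for 16 h. A570 was read versus untreated control; IC50 calculated. Three independent experiments in triplicate.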

HOS-TE85 [2] = experiment: Antiproliferative activity against human HOSTE85 cells after 3 days by MTT assay; assay type: functional, cell-based; details: HOS-TE85, 72 h; how it was run: as §1
K562 [3] = experiment: Antiproliferative activity against human K562 cells after 3 days by MTT assay; assay type: functional, cell-based
How it was run: (§2)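 K562 leukemia cells were seeded at 20000 cells per mL in medium with 10% FBS, penicillin/streptomycin and 2 mM glutamine, at 37 °C and 5% CO2. Compounds were diluted from 40 mM DMSO stocks and applied at 3–200 µM for 3 days. MTT was added for 2 h, then lysis in 50% DMF/20% SDS pH 4.7 for 16 h, and A570 read. Proliferation was expressed as % of untreated cells; IC50 calculated. Three independent experiments in triplicate.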

[4] = Antioxidant activity assessed as DPPH free radical scavenging at 4 x 10^-6mol/L after 10 mins by UV-vis spectrophotometric analysis relative to control; assay type: functional
How it was run: (§3)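 Ethanolic DPPH was added to the compound in ethanol at the stated concentration, within a five-level series of 1.15 × 10^-6 to 9.10 × 10^-6 mol L^-1. After 10 min in the dark, absorbance was read at 517 nm against absolute ethanol. Scavenging was expressed as RSA% = [(A0 − Ai)/A0] × 100, with A0 the absorbance without compound. BHT served as reference. Triplicate.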

[5] = Antioxidant activity assessed as DPPH free radical scavenging at 6.25 x 10^-6mol/L after 10 mins by UV-vis spectrophotometric analysis relative to control; assay type: functional; how it was run: as §3
[6] = Antioxidant activity assessed as DPPH free radical scavenging at 9.10 x 10^-6mol/L after 10 mins by UV-vis spectrophotometric analysis relative to control; assay type: functional; how it was run: as §3
[7] = Antioxidant activity assessed as DPPH free radical scavenging after 10 mins by UV-vis spectrophotometric analysis; assay type: functional
How it was run: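 DPPH and test compound mixed in ethanol at five concentrations, 1.15 × 10^-6 to 9.10 × 10^-6 mol L^-1. After 10 min in the dark, absorbance at 517 nm was read against ethanol blank. RSA% = [(A0 − Ai)/A0] × 100. EC50 (concentration giving 50% radical inhibition) was derived from the RSA% values. BHT was the reference over the same range. Triplicate.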

MG-63 [8] = experiment: Antiproliferative activity against human MG63 cells at 3 to 200 uM after 3 days by MTT assay; assay type: functional, cell-based; how it was run: as §1
HOS-TE85 [9] = experiment: Antiproliferative activity against human HOSTE85 cells at 3 to 200 uM after 3 days by MTT assay; assay type: functional, cell-based; how it was run: as §1
K562 [10] = experiment: Antiproliferative activity against human K562 cells at 3 to 200 uM after 3 days by MTT assay; assay type: functional, cell-based; how it was run: as §2
[11] = Antioxidant activity assessed as DPPH free radical scavenging at 1.15 x 10^-6mol/L after 10 mins by UV-vis spectrophotometric analysis relative to control; assay type: functional; how it was run: as §3
[12] = Antioxidant activity assessed as DPPH free radical scavenging at 2.45 x 10^-6mol/L after 10 mins by UV-vis spectrophotometric analysis relative to control; assay type: functional; how it was run: as §3

Structure (SMILES) | IC50 (MG-63 [1]) | IC50 (HOS-TE85 [2]) | Activity (K562 [3]) | Activity [4] | Activity [5] | Activity [6] | EC50 [7] | Activity (MG-63 [8]) | Activity (HOS-TE85 [9]) | Activity (K562 [10]) | Activity [11] | Activity [12] | IC50 (K562 [3]; K562, 72 h)
O=C1Nc2ccc([N+](=O)[O-])cc2/C1=[N+](\[O-])Cc1ccccc1 | 77000 nM | 32000 nM | inactive | 60% | 67% | 80% | 1000 nM | – | – | – | – | – | –
C/[N+]([O-])=C1\CCc2ccccc21 | – | – | inactive | 1.1% | 60% | 78% | 1300 nM | inactive | inactive | inactive | – | – | –
[O-]/[N+](Cc1ccccc1)=C1/CCc2ccccc21 | – | – | inactive | 1.3% | 70% | 79% | 1200 nM | inactive | inactive | inactive | 1.1% | 1.2% | –
O=C1Nc2ccccc2/C1=[N+](\[O-])c1ccccc1 | – | – | inactive | 1.2% | 69% | 80% | 1300 nM | inactive | inactive | inactive | 1.1% | 1.2% | –
Cc1cc(C(C)(C)C)c(O)c(C(C)(C)C)c1 [BUTYLATED HYDROXYTOLUENE] | – | – | – | 11.7% | 23% | 27% | 3800 nM | – | – | – | – | 4.6% | –
C/[N+]([O-])=C1\CCc2cc(F)ccc21 | – | – | inactive | 1.1% | 1.2% | 79% | 1800 nM | inactive | inactive | inactive | – | – | –
C/[N+]([O-])=C1\C(=O)Nc2ccc([N+](=O)[O-])cc21 | – | 32000 nM | inactive | 1.1% | 72% | 79% | 1200 nM | – | – | – | – | – | –
CN1C(=O)/C(=[N+](/[O-])Cc2ccccc2)c2ccccc21 | 77000 nM | – | – | 68% | 70% | 79% | 600 nM | – | – | – | 1.2% | 60% | 78000 nM
O=C1Nc2ccccc2/C1=[N+](\[O-])Cc1ccccc1 | 77000 nM | 32000 nM | inactive | 1.2% | 1.2% | 78% | 1800 nM | – | – | – | 1.1% | 1.1% | –
